This note sets out measurements from ChEMBL document CHEMBL2029208 (Bioorg Med Chem, 2012).

One may read the IC50 as the concentration that inhibits the measured activity by half. A word on the inhibition: it is the drop in the measured response relative to a control, in per cent. Low values mean a response near the control, high ones a response far below the control.

Data set [1] deals with Mycobacterium tuberculosis. Briefly: microbe, parasite or virus in culture. As to conditions: H37Ra. It counts as functional.
For data set [2], the system named is Mycobacterium tuberculosis. Kind of data set: Antimycobacterial activity against Mycobacterium tuberculosis H37Ra infected in gamma interferon-knockout mouse assessed as reduction in lung CFU load at 150 mg/kg, po BID dosage beginning at 15 post infection for 9 days (reference value: 8.86 +/- 0.02 log10CFU). Format: functional.
In data set [3] the test system is Mycobacterium tuberculosis. Kind of data set: Antimycobacterial activity against Mycobacterium tuberculosis H37Ra infected in gamma interferon-knockout mouse assessed as reduction in spleen CFU load at 150 mg/kg, po BID dosage beginning at 15 post infection for 9 days (reference value: 7.30 +/- 0.09 log10CFU). Format: functional.
Data set [4] concerns Mycobacterium tuberculosis. Kind of data set: Antimycobacterial activity against Mycobacterium tuberculosis H37Ra infected in gamma interferon-knockout mouse assessed as reduction in lung CFU load at 25 mg/kg, po BID dosage beginning at 15 post infection for 9 days (reference value: 8.86 +/- 0.02 log10CFU). It counts as functional.
Data set [5] has as its system Mycobacterium tuberculosis. Briefly: Antimycobacterial activity against Mycobacterium tuberculosis H37Ra infected in gamma interferon-knockout mouse assessed as reduction in spleen CFU load at 25 mg/kg, po BID dosage beginning at 15 post infection for 9 days (reference value: 7.30 +/- 0.09 log10CFU). Format: functional.
Data set [6] concerns Mycobacterium tuberculosis. Briefly: Antimycobacterial activity against Mycobacterium tuberculosis H37Ra at 10 uM. Format: functional, organism-based.
The target of data set [7] is T1, Bifunctional epoxide hydrolase 2 (Homo sapiens, UniProt P34913).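 Further: recombinant enzyme with CMNPC substrate, fluorescence readout of 6-methoxy-2-naphthaldehyde formed over a 10 min reaction.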
T1 sequence (P34913 whole entry): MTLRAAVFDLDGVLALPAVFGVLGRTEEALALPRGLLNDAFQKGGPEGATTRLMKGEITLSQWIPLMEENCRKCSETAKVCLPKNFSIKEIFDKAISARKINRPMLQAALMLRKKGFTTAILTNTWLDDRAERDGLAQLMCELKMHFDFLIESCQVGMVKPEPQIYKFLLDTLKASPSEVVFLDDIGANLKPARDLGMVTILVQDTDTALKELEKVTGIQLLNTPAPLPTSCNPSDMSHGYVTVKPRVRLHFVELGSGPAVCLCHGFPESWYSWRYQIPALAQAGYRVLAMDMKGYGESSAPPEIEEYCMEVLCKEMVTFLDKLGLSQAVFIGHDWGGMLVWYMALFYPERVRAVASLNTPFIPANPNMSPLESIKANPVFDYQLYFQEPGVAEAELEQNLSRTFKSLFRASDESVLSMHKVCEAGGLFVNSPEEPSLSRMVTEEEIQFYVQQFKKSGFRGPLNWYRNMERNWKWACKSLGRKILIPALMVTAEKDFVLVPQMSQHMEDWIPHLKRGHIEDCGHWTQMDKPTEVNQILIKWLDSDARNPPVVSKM

Data set [8] relates to Mycobacterium tuberculosis. Briefly: Inhibition of Mycobacterium tuberculosis epoxide hydrolase E expressed in Escherichia coli BL21AI cells using cyano(6-methoxy-2-napthalenyl)methyl[(2,3)-3-phenyloxiranyl] methyl ester carbonate as substrate at 10 nM preincubated for 10 mins before substrate addition measured after 30 mins by spectrofluorometric analysis.
For data set [9] the following is noted: mycobacterium tuberculosis h37ra, cytosol, 5 µM.
Data set [10] is described as follows: Drug uptake in mouse serum at 140 mg/kg, po administered in 30% Captisol measured after 2 hrs by LC-MS/MS analysis. As to conditions: read-out: Drug uptake. More on the design: dose 140 mg/kg, route oral. Format: ADME, organism-based. The essentials: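 Non-genetically modified mice were dosed at 140 mg/kg in 30% Captisol by gavage. Blood was clotted for at least 1 h and spun at ~3000g for 15 min, and serum was frozen at −70°C. Serum was diluted 4:1 with methanol containing warfarin (final 5 μM) as internal standard and centrifuged. Samples were quantified by LC/MS against a 7-point calibration curve.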

In brackets after ≈: the same amount, converted by molar mass. Activity calls are given as the source filed them. The calls are words filed in the database; no cut-off is given here. Bounds are passed on as bounds.

With `COC(=O)c1ccc(NC(=O)NC2C3CC4CC(C3)CC2C4)cc1O` (centres undefined), the MIC in [1] was 0.1 µg/mL (≈ 0.29 µM). The log10cfu turned out to be 8.74 in data set [2] and 7.33 in [3].

Take `NNC(=O)c1ccncc1` [ISONIAZID]: the MIC in data set [1] stood at 0.08 µg/mL (≈ 0.583 µM). Further, the results for the log10cfu in [4] and in data set [5] were 5.41 and 3.63, respectively.

`COC(=O)c1ccc(NC(=O)NC2CCCCCC2)cc1` came in with an MIC in [1] of 3.63 µg/mL (≈ 12.5 µM). In addition, the result in [6] was inactive. For the same compound, the IC50 in data set [7] was 12.3 nM.

On to `O=C(Nc1ccc(OCCCN2CCOCC2)cc1)NC12CC3CC(CC(C3)C1)C2`, for which the MIC in data set [1] is over 17 µg/mL. The same compound gave an inhibition in data set [8] of 19%. Besides, in [9], the Drug uptake is 103 ng.

`CCCCCO[C@H]1CC[C@H](NC(=O)NC23CC4CC(CC(C4)C2)C3)CC1`: in data set [1], the MIC worked out at 25 µg/mL (≈ 69 µM). The inhibition in data set [8] amounted to 93%. The Drug uptake in data set [9] was 128 ng.

`COC(=O)c1ccc(NC(=O)NC23CC4CC(CC(C4)C2)C3)cc1O`: in data set [1], the MIC was determined as 1.1 µg/mL (≈ 3.19 µM). For the same compound, the outcome in data set [6] was inactive. Also, the log10cfu in data set [2] is recorded as 8.77; in [3], 7.31. The concentration at 2 h in data set [10] was 3000 nM.

In data set [8], `O=C(Nc1ccc(F)c(F)c1F)NC1C2CC3CC(C2)CC1C3` (centres undefined) gave an inhibition of 68%.

In data set [1], `COC(=O)c1cccc(O[C@H]2CC[C@@H](NC(=O)NC34CC5CC(CC(C5)C3)C4)CC2)c1` displayed an MIC of over 85 µg/mL. The result in [6] was inactive. Also, in data set [7], the 50% inhibitory concentration (IC50) was 2.5 nM.
